Data set [1] in a line: Apparent permeability across apical to basolateral membrane in dog MDCK-MDR1 cells. The class given is ADME, cell-based, Canis lupus familiaris.
The nature of data set [2]: Apparent permeability across basolateral to apical membrane in dog MDCK-MDR1 cells. The class given is ADME, cell-based, Canis lupus familiaris.
The nature of data set [3]: Intrinsic clearance in mouse liver microsomes. Format: ADME, Microsome. Conditions: read-out: CLH.
A short description of data set [4]: Efflux ratio of apparent permeability in dog MDCK-MDR1 cells. The class given is ADME, cell-based, Canis lupus familiaris.
In data set [5] the target is T1, Palmitoleoyl-protein carboxylesterase NOTUM (Homo sapiens, UniProt Q6P988, C330S). The class given is cell-based.
T1 sequence (Q6P988 20-496 C330S limits assumed): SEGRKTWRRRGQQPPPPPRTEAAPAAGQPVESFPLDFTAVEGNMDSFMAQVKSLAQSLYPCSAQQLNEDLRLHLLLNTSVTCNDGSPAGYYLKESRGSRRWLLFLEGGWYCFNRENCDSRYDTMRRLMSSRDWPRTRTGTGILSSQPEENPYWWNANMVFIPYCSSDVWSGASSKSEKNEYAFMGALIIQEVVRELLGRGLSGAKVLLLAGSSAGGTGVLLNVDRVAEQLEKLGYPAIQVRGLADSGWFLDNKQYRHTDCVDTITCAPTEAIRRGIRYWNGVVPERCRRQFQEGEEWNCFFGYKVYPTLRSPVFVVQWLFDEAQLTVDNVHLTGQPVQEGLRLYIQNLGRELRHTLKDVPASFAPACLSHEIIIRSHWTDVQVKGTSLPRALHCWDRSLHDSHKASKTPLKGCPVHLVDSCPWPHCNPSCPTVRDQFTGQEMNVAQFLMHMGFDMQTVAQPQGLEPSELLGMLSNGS
Data set [6] is described as follows: Stability of the compound in citrate buffer at pH 4 measured up to 24 hrs by UPLC-MS analysis. Format: physicochemical. Conditions: pH 4, 24 h. A digest of the protocol:
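Incubated in 0.1 M citrate buffer at pH 4 and sampled at several time points up to 24 h. The parent amide was monitored by UPLC-MS.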

Data set [7] deals with T1, Palmitoleoyl-protein carboxylesterase NOTUM. The class given is ADME, cell-based. The note with it: 72 h.

The Papp A→B is the apparent permeability from the apical to the basolateral side of a cell layer. In general, Papp B→A refers to the apparent permeability from the basolateral to the apical side of a cell layer. In general, efflux ratio refers to a quotient of directional permeabilities that is used to spot active efflux. Take `O=C1CN(C(=O)CSc2ncnc3c(C4CC4)c(Cl)sc23)CCN1`: the Papp A→B in data set [1] amounted to 7.9 ×10⁻⁶ cm/s. Besides, the Papp B→A in data set [2] was determined as 65 ×10⁻⁶ cm/s. Also, the microsomal CLint in data set [3] came out at 24 µL/min/mg. Besides, in data set [4], the efflux ratio came out at 8.2.

In general, IC50 refers to the point on the concentration scale where inhibition reaches its midpoint. Lower therefore signals inhibition by little substance. On to `O=C(CSc1ncnc2c(C3CC3)c(Cl)sc12)N1CCn2cnnc2C1`, for which, in data set [5], the IC50 came out at 1.1 nM. In addition, the Papp A→B in data set [1] was determined as 0.95 ×10⁻⁶ cm/s. In addition, in data set [2], the Papp B→A stood at 93 ×10⁻⁶ cm/s. Also, the microsomal CLint in data set [3] came out at 29 µL/min/mg. For the same compound, the efflux ratio in data set [4] worked out at 98.

For the compound `O=C1CN(C(=O)CSc2ncnc3c(C4CC4)c(Cl)sc23)CN1`, in data set [1], the apparent permeability from apical to basolateral (Papp A→B) came out at 3.8 ×10⁻⁶ cm/s. Further, in data set [2], the Papp B→A was 14 ×10⁻⁶ cm/s. Further, in data set [3], the microsomal CLint stood at 19 µL/min/mg. Besides, in data set [4], the efflux ratio came out at 3.7.

As for `Cc1sc2ncnc(SCC(=O)O)c2c1Cl`, the half-inhibitory concentration (IC50) in data set [5] stood at 3 nM.

Take `O=C(CSc1ncnc2c(C3CC3)c(Cl)sc12)N1CCOCC1`: the Papp A→B in data set [1] was determined as 40 ×10⁻⁶ cm/s. Further, the basolateral-to-apical permeability (Papp B→A) in data set [2] is 38 ×10⁻⁶ cm/s. In data set [3], the microsomal CLint is over 500 µL/min/mg. The efflux ratio in data set [4] worked out at 0.95.

With `Cc1sc2ncnc(SCC(=O)N3CCn4cnnc4C3)c2c1Cl`, the Stability result in data set [6] and in data set [7] was “Stable” throughout.

With `Cc1sc2ncnc(SCC(=O)N3CC(=O)N(C)C3)c2c1Cl`, the Stability entry in data set [6] and in data set [7] was “Stable” in each case.

The values are drawn from ChEMBL document CHEMBL4610015, “Scaffold-hopping identifies furano[2,3-d]pyrimidine amides as potent Notum inhibitors” (Bioorg Med Chem Lett, 2020).
